In the library only some 2.8% were active in any assay of this set; here they are far more common.
Calb biofilm kill: clotrimazole potentiators killing C. albicans biofilm, primary screen, 4-compound mixtures. C. albicans biofilm persisters + clotrimazole, fluorescence viability; primary screen in compound mixtures of four per well. inhibition, % at 7.6 µM. 120,000 compounds, 0.02% hits. AID 1242, 2008;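 active means inhibition above 30.3% in the primary screen of four-compound pools, then above 30% when the compound was retested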;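 further: compounds exposed to preformed 24 h biofilms for 48 h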
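Test system: C. albicans biofilms. Buffer or medium: RPMI/MOPS medium, pH 7.0. Timing: 48 h compound exposure at 37 °C. Technique: Alamar Blue fluorescence. Evaluation: percent inhibition of biofilm viability.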
Arbovirus anti: antivirals against arbovirus infection, primary screen, cell-based, full library, 10K replicate subset | 200,000 compounds, 0.37% hits | AID 1251, 2008 | inhibition, % at 10 µM | arbovirus infection cell-based antiviral screen; in the data active means inhibition above about 30%
Calpain2 inh: inhibitors of pig calpain II, primary screen, biochemical, fluorogenic peptide substrate, 1536-well; purified calpain II, 30 min; inhibition, % at 16 µM; 220,000 compounds, 0.37% hits;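 active means inhibition above about 50%, limit read from the data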
Bim-Mcl-1: inhibitors of Bim peptide binding to Mcl-1, primary screen, biochemical, bead-based flow cytometry, multiplex; Bim peptide-Mcl-1 binding; inhibition, % at 10 µM; 190,000 compounds, 0.1% hits; in the data active means inhibition above about 40%
Target sequence (Q07820 whole entry, looked up): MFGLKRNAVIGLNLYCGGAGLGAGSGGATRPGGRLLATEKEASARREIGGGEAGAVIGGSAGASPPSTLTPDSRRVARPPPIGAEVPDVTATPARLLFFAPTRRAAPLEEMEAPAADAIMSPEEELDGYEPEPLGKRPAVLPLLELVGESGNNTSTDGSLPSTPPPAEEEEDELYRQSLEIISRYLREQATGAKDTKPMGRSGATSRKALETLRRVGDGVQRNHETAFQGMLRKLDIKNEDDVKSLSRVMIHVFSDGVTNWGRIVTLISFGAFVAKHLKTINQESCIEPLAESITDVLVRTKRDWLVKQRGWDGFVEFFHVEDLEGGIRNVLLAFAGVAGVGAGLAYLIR
Mcl1 Noxa PPI: Mcl-1/Noxa binding inhibitors, primary screen, biochemical, TR-FRET, 1536-well; Induced myeloid leukemia cell differentiation protein Mcl-1 (Homo sapiens), Q07820; TR-FRET Mcl-1/Noxa peptide binding, 2 h; inhibition, % at 21.7 µM; 220,000 compounds, 1.5% hits;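 active means compounds that cut the protein-peptide binding signal by more than 50% relative to plate controls in a single-dose test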;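 further: His-tagged Mcl-1 with rhodamine Noxa BH3 peptide and terbium anti-His antibody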
Mcl1 Bid PPI: Mcl-1/Bid binding inhibitors, primary screen, biochemical, TR-FRET, 1536-well; 220,000 compounds, 0.97% hits; inhibition, % at 21.7 µM; AID 1021, 2008; Induced myeloid leukemia cell differentiation protein Mcl-1 (Homo sapiens), Q07820; TR-FRET Mcl-1/Bid-Dy647 peptide binding;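 active means compounds that cut the binding signal by more than half at the single screening dose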;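 further: His-tagged Mcl-1 with europium anti-His antibody binding Bid BH3 peptide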
Each line names hits and unclear results; the compound was inactive in the other large screens.

Cc1ncc(CO)c(/C=N/NC(=O)c2cc(O)c(O)c(O)c2)c1O	Mcl1 Noxa PPI 67
O=C1C2C3C=CC(C3=C(c3ccccc3)c3ccccc3)C2C(=O)N1Cc1ccccc1 (stereo not drawn)	Mcl1 Noxa PPI 64.4 (no result: Calb biofilm kill)
COc1ccc(C(=O)NNC(=O)c2cccc(F)c2)cc1	none
COc1cc(/C=C(\NC(C)=O)C(=O)O)cc(OC)c1OC	none (no result: Arbovirus anti, Bim-Mcl-1)
O=c1c2ccccc2nc(/C=C/c2cccnc2)n1Cc1ccccc1	Mcl1 Bid PPI 91
CC(=O)CCc1c(C)c2cccc(C)c2[nH]c1=O	none (no result: Calb biofilm kill)
Cc1cccc(-n2cc(C(=O)O)c(=O)cc2C)c1	none
O=C(COC(=O)c1cc(S(=O)(=O)NCc2ccccc2)ccc1O)c1cc2ccccc2o1	none (no result: Arbovirus anti, Bim-Mcl-1)
O=C1/C(=C/c2cccs2)SC(=S)N1NS(=O)(=O)c1ccccc1	none (no result: Arbovirus anti, Bim-Mcl-1)
NS(=O)(=O)c1ccc(NC(=O)COC(=O)c2cc(Cl)ccc2[N+](=O)[O-])cc1	none (no result: Arbovirus anti, Bim-Mcl-1)
C/C(CCc1ccccc1)=N/NC(=O)C(=O)NCc1ccccc1	none
COc1ccccc1/C=C/C=N/NC(=O)c1cccs1	none (no result: Arbovirus anti, Bim-Mcl-1)
COc1cccc(CN2CCNC(=O)C2CC(=O)N2CCCCO2)c1OC (stereo not drawn)	none
CN1CCc2cccc3c2[C@@H]1Cc1ccc(O)c(O)c1-3	Mcl1 Noxa PPI 92
COc1cccc(CNc2ccc([N+](=O)[O-])cc2Cl)c1O	none
O=C(CN1CCCCC1)Nc1ccc(N2CCCCCC2)cc1	Mcl1 Noxa PPI 67
CCOC(=O)C1(CCOc2ccccc2)CCN(Cc2cc(OC)c3c(c2)OCO3)CC1	none
CCN(CC)C(=O)CC(c1cc(OC)c(OC)c(OC)c1)c1c(OC)cc(OC)c2c(-c3ccccc3)cc(=O)oc12 (stereo not drawn)	Mcl1 Noxa PPI 96 (no result: Arbovirus anti, Bim-Mcl-1)
COc1ccc2c(c1O)-c1ccccc1CCN(C)C2	none
CCC(=O)Nc1ccc(N2CCC(C)CC2)cc1	none
COc1cccc(/C=N/N2C(=O)CSC2=S)c1O	none
COc1ccc(S(=O)(=O)/N=C2/C=CC(=O)C(C)=C2C)cc1	Mcl1 Noxa PPI 67 (no result: Calb biofilm kill)
CNc1cccccc1=S	Mcl1 Noxa PPI 57.9 (no result: Calb biofilm kill)
CC1(C)CC(=O)C(C(C#Cc2ccccc2)C2=C(O)CC(C)(C)CC2=O)=C(O)C1	Mcl1 Noxa PPI 57 (no result: Calb biofilm kill)
CC1=C(C)/C(=N\OS(=O)(=O)c2ccc(C)cc2)C=CC1=O	none
CC(C)OC(=O)CSc1nnc(-c2cccnc2)n1N	none (no result: Calb biofilm kill)
O=C(NCc1ccco1)C(c1ccc(F)cc1)N(C(=O)Cc1cccs1)c1cccnc1 (stereo not drawn)	none
CCOC(=O)C(C)Sc1nnc(NC(=O)c2ccc3c(c2)OCO3)s1 (stereo not drawn)	none
CN(C)c1ccc(C(=O)/C=C/c2ccc(Br)cc2)cc1	Bim-Mcl-1 82
COc1ccc2nc(NC(=O)c3sc4nc(C)cc(C)c4c3N)sc2c1	Mcl1 Noxa PPI 53 (no result: Arbovirus anti, Bim-Mcl-1)
CCN1C(=O)c2cccc3c(NS(=O)(=O)c4ccc(NC(C)=O)cc4)ccc1c23	none (no result: Calb biofilm kill)
COc1ccc(N2CCN(C(c3cc(OC)ccc3OC)c3nnnn3CC3CCCO3)CC2)cc1 (stereo not drawn)	Mcl1 Noxa PPI 60
Cc1ccc(SCc2nc3ccccc3[nH]2)cc1	none (no result: Calb biofilm kill)
COc1ccc2c3c(cccc13)C(=O)N(O)C2=O	none
CCc1cc(C(=O)c2ccc(OC)cc2)c(NC(=O)CC(C)(C)CC(=O)O)s1	none (no result: Arbovirus anti, Bim-Mcl-1)
COc1ccc(-c2csc(Nc3ncccc3C)n2)cc1OC	Arbovirus anti 41 (no result: Calb biofilm kill)
COc1ccc(OC)c(N=C(N)N=C(N)N)c1	none
COc1ccc2[nH]c(-c3ccccc3)cc2c1	none (no result: Arbovirus anti, Bim-Mcl-1)
Cc1ccc[n+](-c2[nH]c(=O)sc2/C=N/NC(=O)c2ccccc2[O-])c1	none
CC(C)(C)C(=O)Nc1nc2cc3c(cc2s1)OCO3	none (no result: Arbovirus anti, Bim-Mcl-1)
COCCn1nnnc1C(c1ccc(O)c(OC)c1)N1CCc2ccccc2C1 (stereo not drawn)	Mcl1 Noxa PPI 77 (no result: Calb biofilm kill)
Cc1ccccc1NCC(=O)N/N=C/C(Br)=C/c1ccccc1	Mcl1 Bid PPI 90 (no result: Calb biofilm kill)
COC(=O)c1ccc(OCc2cc(=O)n3ccsc3n2)cc1	Mcl1 Bid PPI 65
COc1ccccc1NC(=O)CSCC(N)=O	none (no result: Calb biofilm kill)
CCc1ccc(OCc2nnc(SCCN3CCOCC3)n2CC)cc1	Mcl1 Bid PPI 58 (no result: Calb biofilm kill)
CCOc1c(Cl)cc(C(=O)Nc2ccccc2C(=O)O)cc1Cl	Arbovirus anti 42.6 (no result: Calb biofilm kill)
Brc1ccccc1/C=N/Nc1ccc2ccccc2n1	Arbovirus anti 39
Cc1cc(C)cc(C(=O)Nc2ccc(N3CCCC3)cc2)c1	Mcl1 Noxa PPI 67
CC1(c2ccc(Cl)cc2Cl)OCC(Cn2ccnc2)O1 (stereo not drawn)	Mcl1 Bid PPI 80 (no result: Calb biofilm kill)
CC(=O)C(C(C)=O)c1c(Cl)c(O)c(O)c2c(C(=O)c3ccccc3)coc12	Mcl1 Noxa PPI 56 (no result: Calb biofilm kill)
Cc1ccc(CSCc2nc3ccccc3[nH]2)cc1	Arbovirus anti 36
COc1cc(/C=C2/NC(=O)N(Cc3ccccc3F)C2=O)cc(OC)c1O	Bim-Mcl-1 51, Mcl1 Noxa PPI 57
O=C(Cc1cccs1)Nc1nnc(Cc2ccccc2)s1	Mcl1 Noxa PPI 82
COc1ccc2nc(NC(=O)CSc3nnc(N)s3)sc2c1	Mcl1 Noxa PPI 54
Cc1cccc(N2CCN(S(=O)(=O)c3ccc4c(c3)n(C)c(=O)c(=O)n4C)CC2C)c1 (stereo not drawn)	Mcl1 Bid PPI 56 (no result: Calb biofilm kill)
COC(=O)C1=C(C)N(C2CCCCC2)C(=O)/C1=C\c1cccs1	none
CC(=O)Nc1ccc(C(=O)CSc2nccc(=O)[nH]2)cc1	none
COc1ccc2nc(NC3=NCCC3)sc2c1	none (no result: Calb biofilm kill)
O=C(CSc1ncn(-c2ccccc2)n1)Nc1nc2ccccc2s1	Arbovirus anti 40 (no result: Calb biofilm kill)
CN1/C(=C\C=C2/SC(=S)NC2=O)C(C)(C)c2ccccc21	none
COc1ccc(C(=O)/C=C/Nc2ccc(S(N)(=O)=O)cc2)cc1OC	none (no result: Arbovirus anti, Bim-Mcl-1)
Cc1cccc(C(=O)Nc2scc(CC(C)C)c2C(=O)O)c1	Arbovirus anti 65
O=C(Cn1[nH]c(=O)c2ccccc2c1=O)OCC(=O)N1CCc2ccccc2C1	Mcl1 Bid PPI 83.0 (no result: Calb biofilm kill)
CC1CCN(C(c2ccc(N(C)C)cc2)c2nnnn2C(C)(C)C)CC1 (stereo not drawn)	Mcl1 Noxa PPI 78 (no result: Calb biofilm kill)
O=C(NNC(=O)C12CC3CC(CC(C3)C1)C2)c1ccco1	Bim-Mcl-1 88
Cc1cccc(-c2n[nH]c(=S)n2C)c1	none

Screening results from PubChem.
